In ChEMBL document CHEMBL4265992, “Noncovalent Inhibitors of Mosquito Acetylcholinesterase 1 with Resistance-Breaking Potency” (J Med Chem, 2018):
pIC50: −log10 of the molar value. Calls of active or inactive are those of the source. No cut-off for these calls is given here.

What was measured:
[1] = molecular target: Acetylcholinesterase (Anopheles gambiae, UniProt Q869C3); assay: Inhibition of recombinant Anopheles gambiae AChE1 expressed in sf9 insect cells using acetylthiocholine iodide as substrate measured over 60 secs by Ellman assay
Procedure, shortened: (§1)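 Enzyme source: secreted, non-purified recombinant protein in growth medium. Ellman assay at 30 °C in 0.1 M phosphate buffer pH 7.4 containing 0.2 mM DTNB and 1 mM acetylthiocholine iodide. Absorbance at 412 nm was followed over 60 s after substrate addition, immediately after inhibitor. Activity was expressed relative to the mean slope of eight uninhibited controls per plate.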

[2] = molecular target: Acetylcholinesterase (Anopheles gambiae, UniProt Q869C3, G122S); assay: Inhibition of recombinant Anopheles gambiae AChE1 G122S mutant expressed in sf9 insect cells using acetylthiocholine iodide as substrate measured over 60 secs by Ellman assay; procedure, shortened: as §1
[3] = molecular target: Acetylcholinesterase (Aedes aegypti, UniProt Q6A2E2); assay: Inhibition of recombinant Aedes aegypti AChE1 expressed in sf9 insect cells using acetylthiocholine iodide as substrate measured over 60 secs by Ellman assay; procedure, shortened: as §1
[4] = molecular target: T1, Acetylcholinesterase (Homo sapiens, UniProt P22303); assay: Inhibition of recombinant human AChE using acetylthiocholine iodide as substrate measured over 60 secs by Ellman assay; procedure, shortened: as §1
[5] = Selectivity ratio of IC50 for recombinant human AChE to IC50 for recombinant Aedes aegypti AChE1
Procedure, shortened: (§2)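 Ratio = IC50 for hAChE divided by the higher of the IC50 values for AaAChE1 and AgAChE1. All IC50 values came from the Ellman assay with secreted recombinant enzymes.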

[6] = Selectivity ratio of IC50 for recombinant human AChE to IC50 for recombinant Anopheles gambiae AChE1; procedure, shortened: as §2
[7] = test system: Aedes aegypti; assay: Insecticidal activity against five day old female adult Aedes aegypti Mombasa assessed as mortality rate at 57.3 ng administered via micro-injection measured after 24 hrs relative to control; assay type: functional
Procedure, shortened: (§3)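 Test compounds were made up at 100 mM in acetone, then diluted in mosquito saline (5% acetone final; 4.3% for propoxur). 23 nl was injected into the thoracic cavity of anesthetized females. Negative control was saline with matching acetone. Mosquitoes were then given glucose. Mortality was read at 24 and 48 h, Abbott-corrected when control mortality exceeded 5%. Runs with control mortality ≥20% were discarded.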

[8] = test system: Aedes aegypti; assay: Insecticidal activity against five day old female adult Aedes aegypti Mombasa assessed as mortality at 4.26 ug administered topically measured after 24 hrs relative to control; assay type: functional
Procedure, shortened: (§4)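 Mosquitoes were reared at 27–28 °C, ~80% humidity, on a 12/12 h light cycle. Insects were chilled on a −20 °C plate. 0.1 µl of compound in acetone was applied to the upper pronotum. Negative control was acetone alone. Afterwards mosquitoes were given glucose and kept in the insectary. Mortality was scored at 24 h, Abbott-corrected when control mortality exceeded 5%. Runs with control mortality ≥20% were discarded.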

[9] = test system: Aedes aegypti; assay: Insecticidal activity against topically dosed five day old female adult Aedes aegypti Mombasa assessed as mortality measured after 24 hrs; assay type: functional; procedure, shortened: as §4
[10] = test system: Aedes aegypti; assay: Insecticidal activity against five day old female adult Aedes aegypti Mombasa assessed as mortality rate at 57.3 ng administered via micro-injection measured after 48 hrs relative to control; assay type: functional; procedure, shortened: as §3
[11] = test system: Anopheles gambiae; assay: Insecticidal activity against five day old female adult Anopheles gambiae Kisumu assessed as mortality at 4.26 ug administered topically measured after 24 hrs relative to control; assay type: functional; procedure, shortened: as §4
[12] = molecular target: T1, Acetylcholinesterase; assay: Inhibition of recombinant human AChE at 1 mM using acetylthiocholine iodide as substrate measured over 60 secs by Ellman assay; details: 1 min, 1000 µM
[13] = molecular target: Acetylcholinesterase (Aedes aegypti) (UniProt Q6A2E2); assay: Inhibition of recombinant Aedes aegypti AChE1 expressed in sf9 insect cells at 1 mM using acetylthiocholine iodide as substrate measured over 60 secs by Ellman assay
[14] = test system: Acetylcholinesterase (Anopheles gambiae), Q869C3 [G122S]; assay: Inhibition of recombinant Anopheles gambiae AChE1 G122S mutant expressed in sf9 insect cells at 1 mM using acetylthiocholine iodide as substrate measured over 60 secs by Ellman assay
[15] = molecular target: Acetylcholinesterase (Anopheles gambiae) (UniProt Q869C3); assay: Inhibition of recombinant Anopheles gambiae AChE1 expressed in sf9 insect cells at 1 mM using acetylthiocholine iodide as substrate measured over 60 secs by Ellman assay
[16] = test system: Aedes aegypti; assay: Insecticidal activity against topically dosed female adult Aedes aegypti assessed as mortality measured after 24 hrs; assay type: functional; procedure, shortened: as §4
[17] = test system: Aedes aegypti; assay: Insecticidal activity against five day old female adult Aedes aegypti Mombasa assessed as mortality rate at 21 ng administered via micro-injection measured after 24 hrs relative to control; assay type: functional; procedure, shortened: as §3
[18] = test system: Aedes aegypti; assay: Insecticidal activity against five day old female adult Aedes aegypti Mombasa assessed as mortality rate at 52.7 ng administered via micro-injection measured after 48 hrs relative to control; assay type: functional; procedure, shortened: as §3
[19] = test system: Aedes aegypti; assay: Insecticidal activity against five day old female adult Aedes aegypti Mombasa assessed as mortality rate at 52.7 ng administered via micro-injection measured after 24 hrs relative to control; assay type: functional; procedure, shortened: as §3
[20] = test system: Aedes aegypti; assay: Insecticidal activity against five day old female adult Aedes aegypti Mombasa assessed as mortality rate at 60.4 ng administered via micro-injection measured after 48 hrs relative to control; assay type: functional; procedure, shortened: as §3
[21] = test system: Aedes aegypti; assay: Insecticidal activity against five day old female adult Aedes aegypti Mombasa assessed as mortality rate at 60.4 ng administered via micro-injection measured after 24 hrs relative to control; assay type: functional; procedure, shortened: as §3
[22] = test system: Aedes aegypti; assay: Insecticidal activity against five day old female adult Aedes aegypti Mombasa assessed as mortality rate at 53.6 ng administered via micro-injection measured after 48 hrs relative to control; assay type: functional; procedure, shortened: as §3
[23] = test system: Aedes aegypti; assay: Insecticidal activity against five day old female adult Aedes aegypti Mombasa assessed as mortality rate at 53.6 ng administered via micro-injection measured after 24 hrs relative to control; assay type: functional; procedure, shortened: as §3

Structure (SMILES): O=C(COc1ccc(-c2ccccc2)cc1)N1CCC(N2CCOCC2)CC1
- pIC50 [1]: < 3.70
- pIC50 [2]: < 3.70
- pIC50 [3]: < 3.70
- pIC50 [4]: 4.03

Structure (SMILES): CCN1CCN(CCCNC(=O)COc2ccc(I)cc2)CC1
- Ratio IC50 [5]: 1.2
- Ratio IC50 [6]: 1.2
- pIC50 [1]: 4.37
- pIC50 [2]: 4.02
- pIC50 [3]: 4.14
- pIC50 [4]: 4.06

Structure (SMILES): CCN1CCN(C2CCN(C(=O)COc3ccc(-c4ccccc4F)cc3)CC2)CC1
- mortality [7]: 55%
- Ratio IC50 [5]: 79
- Ratio IC50 [6]: 79
- pIC50 [1]: 6.62
- mortality [8]: 75%
- pIC50 [2]: 6.15
- LD50 [9]: 2.13 µg
- mortality [10]: 56%
- pIC50 [3]: 6.66
- pIC50 [4]: 4.72
- mortality [11]: 88%

Structure (SMILES): COc1ccc(-c2ccc(OCC(=O)NCCCN3CCCCC3)cc2)cc1
- Ratio IC50 [5]: 3.1
- Ratio IC50 [6]: 3.1
- pIC50 [1]: 5.35
- pIC50 [2]: 5.28
- pIC50 [3]: 5.41
- pIC50 [4]: 4.85

Structure (SMILES): CCN1CCN(C2CCN(C(=O)COc3ccc(-c4ccccc4)cc3)CC2)CC1
- pIC50 [3]: 6.66

Structure (SMILES): CCN1CCN(C2CCN(C(=O)COc3ccc(I)cc3)CC2)CC1
- Ratio IC50 [5]: 5.6
- Ratio IC50 [6]: 5.6
- pIC50 [1]: 5.44
- pIC50 [2]: 5.21
- pIC50 [3]: 5.82
- pIC50 [4]: 4.70

Structure (SMILES): CN1CCN(CCCNC(=O)COc2ccc(-c3ccccc3)cc2)CC1
- Ratio IC50 [5]: 8.8
- Ratio IC50 [6]: 8.8
- pIC50 [1]: 4.89
- pIC50 [2]: 4.41
- pIC50 [3]: 4.92
- pIC50 [4]: 3.94

Structure (SMILES): O=C(COc1ccc(-c2ccccc2)cc1)N1CCOCC1
- inhibition (INH) [12]: Not Active
- inhibition [13]: inactive
- inhibition [14]: inactive
- inhibition [15]: inactive

Structure (SMILES): CNC(=O)Oc1cccc2c1OC(C)(C)O2 [BENDIOCARB]
- LD50 [16]: 0.0018 µg

Structure (SMILES): O=C(COc1ccc(I)cc1)NCCCN1CCCCC1
- Ratio IC50 [5]: 0.3
- Ratio IC50 [6]: 0.3
- pIC50 [1]: 4.36
- pIC50 [2]: 4.51
- pIC50 [3]: 4.44
- pIC50 [4]: 4.89

Structure (SMILES): O=C(COc1ccc(-c2ccccc2)cc1)N1CCCCC1
- inhibition (INH) [12]: Not Active
- inhibition [13]: inactive
- inhibition [14]: inactive
- inhibition [15]: inactive

Structure (SMILES): CNC(=O)Oc1ccccc1OC(C)C [PROPOXUR]
- LD50 [16]: 0.0054 µg
- mortality [17]: 85%

Structure (SMILES): O=C(COc1ccc(-c2ccccc2)cc1)NCCCN1CCCCC1
- Ratio IC50 [5]: 5.7
- Ratio IC50 [6]: 5.7
- pIC50 [1]: 5.00
- pIC50 [2]: 4.64
- pIC50 [3]: 5.00
- pIC50 [4]: 4.24

Structure (SMILES): O=C(COc1ccc(-c2ccccc2)cc1)N1CCC(N2CCCCC2)CC1
- Ratio IC50 [5]: 1.2
- Ratio IC50 [6]: 1.2
- pIC50 [1]: 5.42
- pIC50 [2]: 5.38
- pIC50 [3]: 5.40
- pIC50 [4]: 5.34

Structure (SMILES): CCN1CCN(C2CCN(C(=O)COc3ccc4c(c3)CCC4=O)CC2)CC1
- Ratio IC50 [5]: 16
- Ratio IC50 [6]: 16
- pIC50 [1]: 6.54
- mortality [8]: 50%
- mortality [18]: 64%
- pIC50 [2]: 6.42
- pIC50 [3]: 6.70
- mortality [19]: 58%
- pIC50 [4]: 5.31

Structure (SMILES): CN1CCN(CCCNC(=O)COc2ccc(I)cc2)CC1
- Ratio IC50 [5]: 1.2
- Ratio IC50 [6]: 1.2
- pIC50 [1]: 3.94
- pIC50 [2]: 3.89
- pIC50 [3]: 3.95
- pIC50 [4]: 3.86

Structure (SMILES): CCN1CCN(CCCNC(=O)COc2ccc(-c3ccccc3)cc2)CC1
- Ratio IC50 [5]: 32
- Ratio IC50 [6]: 32
- pIC50 [1]: 5.46
- pIC50 [2]: 4.80
- pIC50 [3]: 5.48
- pIC50 [4]: 3.95

Structure (SMILES): CCN1CCN(CCCNC(=O)COc2ccc(-c3ccc(OC)cc3)cc2)CC1
- Ratio IC50 [5]: 19
- Ratio IC50 [6]: 19
- pIC50 [1]: 5.24
- pIC50 [2]: 4.70
- pIC50 [3]: 5.42
- pIC50 [4]: 3.96

Structure (SMILES): CCN1CCN(C2CCN(C(=O)COc3ccc(-c4ccc([N+](=O)[O-])cc4)cc3)CC2)CC1
- Ratio IC50 [5]: 19
- Ratio IC50 [6]: 19
- pIC50 [1]: 7.10
- mortality [8]: 31%
- mortality [20]: 69%
- mortality [21]: 64%
- pIC50 [2]: 6.89
- pIC50 [3]: 6.96
- pIC50 [4]: 5.68

Structure (SMILES): CCN1CCN(C(=O)COc2ccc(-c3ccccc3)cc2)CC1
- pIC50 [1]: < 3.70
- pIC50 [2]: < 3.70
- pIC50 [3]: < 3.70
- pIC50 [4]: < 3.70

Structure (SMILES): CN1CCN(C2CCN(C(=O)COc3ccc(-c4ccccc4)cc3)CC2)CC1
- mortality [22]: 66%
- mortality [23]: 58%
- Ratio IC50 [5]: 40
- Ratio IC50 [6]: 40
- pIC50 [1]: 6.62
- pIC50 [2]: 6.27
- pIC50 [3]: 6.60
- pIC50 [4]: 5.00

Structure (SMILES): CCN1CCN(C2CCN(C(=O)COc3ccc(-c4ccc(OC)cc4)cc3)CC2)CC1
- Ratio IC50 [5]: 45
- Ratio IC50 [6]: 45
- pIC50 [1]: 6.40
- pIC50 [2]: 6.02
- pIC50 [3]: 6.64
- pIC50 [4]: 4.74

Structure (SMILES): COc1ccc(-c2ccc(OCC(=O)NCCCN3CCN(C)CC3)cc2)cc1
- Ratio IC50 [5]: 7.6
- Ratio IC50 [6]: 7.6
- pIC50 [1]: 4.60
- pIC50 [2]: 4.48
- pIC50 [3]: 4.80
- pIC50 [4]: 3.72
